ChEMBL document CHEMBL3045704, “Biflavonoids isolated from Selaginella lepidophylla inhibit photosynthesis in spinach chloroplasts” (J Agric Food Chem, 2008)
Active and inactive are the calls of the source. No cut-off for these calls is given here.

Experiments:
Spinacia oleracea [1] = experiment: Inhibition of thylakoid membrane bound Magnesium-transporting Mg2+ ATPase in Spinacia oleracea (spinach) leaves chloroplasts assessed as enzyme activity at 300 uM; design: scale not given: the % may be the effect or the level left
Summary of the method: (§1)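 Chloroplasts were ground in 350 mM sorbitol, 5 mM ascorbate and 20 mM MES pH 6.5, centrifuged 3000g for 60 s, washed, and resuspended in 35 mM HEPES pH 7.6. Light-triggered thylakoid-bound Mg2+-ATPase was assayed via released Pi (Sumner method), expressed as µM P/mg Chl/h and as % of control. Tested at 100–300 µM, or NH4Cl at 1–6 mM.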

Spinacia oleracea [2] = experiment: Inhibition of thylakoid membrane bound Magnesium-transporting Mg2+ ATPase in Spinacia oleracea (spinach) leaves chloroplasts assessed as enzyme activity at 200 uM; design: scale not given: the % may be the effect or the level left; summary of the method: as §1
Spinacia oleracea [3] = experiment: Inhibition of thylakoid membrane bound Magnesium-transporting Mg2+ ATPase in Spinacia oleracea (spinach) leaves chloroplasts assessed as enzyme activity at 100 uM; design: scale not given: the % may be the effect or the level left; summary of the method: as §1
[4] = biological target: T1, Photosystem I iron-sulfur center (Spinacia oleracea) (UniProt P10098); experiment: Inhibition of photosystem I in Spinacia oleracea (spinach) leaves intact chloroplasts assessed as electron transport flow from TMQH2 to MV at 300 uM; design: scale not given: the % may be the effect or the level left
T1 sequence (whole entry): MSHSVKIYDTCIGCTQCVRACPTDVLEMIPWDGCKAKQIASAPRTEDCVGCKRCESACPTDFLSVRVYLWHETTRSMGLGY
Summary of the method: (§2)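 Electron flow from TMQH2 to MV was determined polarographically with a Clark electrode in basal electron transport medium.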

[5] = biological target: T1, Photosystem I iron-sulfur center (Spinacia oleracea); experiment: Inhibition of photosystem I in Spinacia oleracea (spinach) leaves intact chloroplasts assessed as electron transport flow from TMQH2 to MV at 200 uM; design: scale not given: the % may be the effect or the level left; summary of the method: as §2
[6] = biological target: T1, Photosystem I iron-sulfur center (Spinacia oleracea); experiment: Inhibition of photosystem I in Spinacia oleracea (spinach) leaves intact chloroplasts assessed as electron transport flow from TMQH2 to MV at 100 uM; design: scale not given: the % may be the effect or the level left; summary of the method: as §2
[7] = biological target: T1, Photosystem I iron-sulfur center (Spinacia oleracea); experiment: Inhibition of photosystem I in Spinacia oleracea (spinach) leaves intact chloroplasts assessed as electron transport flow from DCPIP to MV at 300 uM; design: scale not given: the % may be the effect or the level left
Summary of the method: (§3)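 Uncoupled PSI flow, reduced DCPIP to MV, in basal electron transport medium (3 mL). Additions: 10 µM DCMU, 100 µM DCPIP, 300 µM ascorbate and 6 mM NH4Cl. O2 uptake was monitored with a Clark electrode.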

[8] = biological target: T1, Photosystem I iron-sulfur center (Spinacia oleracea); experiment: Inhibition of photosystem I in Spinacia oleracea (spinach) leaves intact chloroplasts assessed as electron transport flow from DCPIP to MV at 200 uM; design: scale not given: the % may be the effect or the level left; summary of the method: as §3
[9] = biological target: T1, Photosystem I iron-sulfur center (Spinacia oleracea); experiment: Inhibition of photosystem I in Spinacia oleracea (spinach) leaves intact chloroplasts assessed as electron transport flow from DCPIP to MV at 100 uM; design: scale not given: the % may be the effect or the level left; summary of the method: as §3
Spinacia oleracea [10] = experiment: Inhibition of uncoupled electron transport flow in Spinacia oleracea (spinach) leaves intact chloroplasts at 300 uM; assay type: functional
[11] = biological target: Photosystem II protein D1 (Spinacia oleracea) (UniProt P69560); experiment: Inhibition of photosystem II in Spinacia oleracea (spinach) leaves intact chloroplasts assessed as electron transport flow from H2O to DCPIP at 200 uM; design: scale not given: the % may be the effect or the level left
Summary of the method: (§4)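 Uncoupled PSII, water to DCPIP, was followed as DCPIP-supported O2 evolution on a Clark electrode. Medium: basal electron transport medium with 1 µM DBMIB, 100 µM DCPIP, 300 µM K3[Fe(CN)6] and 6 mM NH4Cl, without MV. I50 values were calculated.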

[12] = biological target: Photosystem II protein D1 (Spinacia oleracea) (UniProt P69560); experiment: Inhibition of photosystem II in Spinacia oleracea (spinach) leaves intact chloroplasts assessed as electron transport flow from H2O to DCPIP at 300 uM; design: scale not given: the % may be the effect or the level left; summary of the method: as §4
[13] = biological target: Photosystem II protein D1 (Spinacia oleracea) (UniProt P69560); experiment: Inhibition of photosystem II in Spinacia oleracea (spinach) leaves intact chloroplasts assessed as electron transport flow from H2O to DCPIP at 100 uM; design: scale not given: the % may be the effect or the level left; summary of the method: as §4
Spinacia oleracea [14] = experiment: Inhibition of ATP synthesis in Spinacia oleracea (spinach) leaves intact chloroplasts; assay type: functional; details: read-out: I50
Spinacia oleracea [15] = experiment: Increase in chlorophyll a fluorescence in freshly lysed Spinacia oleracea (spinach) leaves chloroplasts at 10 uM
Spinacia oleracea [16] = experiment: Inhibition of thylakoid membrane bound Magnesium-transporting Mg2+ ATPase in Spinacia oleracea (spinach) leaves chloroplasts assessed as enzyme activity at 6 mM; design: scale not given: the % may be the effect or the level left; summary of the method: as §1
Spinacia oleracea [17] = experiment: Inhibition of thylakoid membrane bound Magnesium-transporting Mg2+ ATPase in Spinacia oleracea (spinach) leaves chloroplasts assessed as enzyme activity at 3 mM; design: scale not given: the % may be the effect or the level left; summary of the method: as §1
Spinacia oleracea [18] = experiment: Inhibition of thylakoid membrane bound Magnesium-transporting Mg2+ ATPase in Spinacia oleracea (spinach) leaves chloroplasts assessed as enzyme activity at 1 mM; design: scale not given: the % may be the effect or the level left; summary of the method: as §1
[19] = biological target: T1, Photosystem I iron-sulfur center (Spinacia oleracea); experiment: Inhibition of photosystem I in Spinacia oleracea (spinach) leaves chloroplasts assessed as effect on partial reaction from PMS reduced with ascorbate to MV using KCN treated thylakoids
Summary of the method: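 Chloroplasts were held in basal medium with 30 mM KCN for 60 min at 4 °C in the dark to release plastocyanin. They were then diluted in sucrose/30 mM HEPES-NaOH pH 7.2/2 mM MgCl2, centrifuged 5000g for 2 min and resuspended. Flow from 100 µM PMS/300 µM ascorbate to MV was assayed in basal medium plus 1 µM DBMIB.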

[20] = biological target: T1, Photosystem I iron-sulfur center (Spinacia oleracea); experiment: Inhibition of photosystem I in Spinacia oleracea (spinach) leaves intact chloroplasts assessed as electron transport flow from TMQH2 to MV at 50 uM; design: scale not given: the % may be the effect or the level left; summary of the method: as §2
[21] = biological target: T1, Photosystem I iron-sulfur center (Spinacia oleracea); experiment: Inhibition of photosystem I in Spinacia oleracea (spinach) leaves intact chloroplasts assessed as electron transport flow from DCPIP to MV at 50 uM; design: scale not given: the % may be the effect or the level left; summary of the method: as §3
[22] = biological target: Photosystem II protein D1 (Spinacia oleracea) (UniProt P69560); experiment: Inhibition of photosystem II in Spinacia oleracea (spinach) leaves intact chloroplasts assessed as electron transport flow from H2O to DCPIP at 50 uM; design: scale not given: the % may be the effect or the level left; summary of the method: as §4
[23] = biological target: Photosystem II protein D1 (Spinacia oleracea) (UniProt P69560); experiment: Inhibition of photosystem II in freshly lysed Spinacia oleracea (spinach) leaves chloroplasts assessed as induction of loss of reactions centers capacity to capture excitons at 300 to 900 uM
Summary of the method: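 JIP-test on Chl a fluorescence transients of freshly lysed spinach chloroplasts, dark-adapted 5 min at 20 µg/mL Chl. Measured at room temperature with a Handy PEA at 300, 600 and 900 µM. Parameters such as […] VJ were derived from the curves and expressed relative to control (%). Results are the average of three replicates.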

[24] = biological target: Photosystem II protein D1 (Spinacia oleracea) (UniProt P69560); experiment: Inhibition of photosystem II in Spinacia oleracea (spinach) leaves intact chloroplasts assessed as electron transport flow from DPC to DCPIP at 300 uM; design: scale not given: the % may be the effect or the level left
Summary of the method: (§5)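 Thylakoids (45 µg Chl) were pretreated with 0.8 M Tris pH 8.0 for 30 min at 4 °C, centrifuged 5000g for 2 min and resuspended in reaction medium. Electron flow from DPC to DCPIP was read spectrophotometrically at 600 nm, with DCPIP reduction quantified by its molar extinction coefficient. I50 values were calculated.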

[25] = biological target: Photosystem II protein D1 (Spinacia oleracea) (UniProt P69560); experiment: Inhibition of photosystem II in Spinacia oleracea (spinach) leaves intact chloroplasts assessed as electron transport flow from DPC to DCPIP at 100 uM; design: scale not given: the % may be the effect or the level left; summary of the method: as §5
[26] = biological target: Photosystem II protein D1 (Spinacia oleracea) (UniProt P69560); experiment: Inhibition of photosystem II in Spinacia oleracea (spinach) leaves intact chloroplasts assessed as electron transport flow from H2O to SiMo at 300 uM; design: scale not given: the % may be the effect or the level left
Summary of the method: (§6)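 Uncoupled partial PSII reaction, water to silicomolybdate, measured by Clark electrode O2 evolution. Basal medium (sorbitol/KCl/MgCl2/KCN/30 mM tricine pH 8) was supplemented with 200 µM SiMo, 10 µM DCMU and 6 mM NH4Cl, without MV. I50 values were calculated.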

[27] = biological target: Photosystem II protein D1 (Spinacia oleracea) (UniProt P69560); experiment: Inhibition of photosystem II in Spinacia oleracea (spinach) leaves intact chloroplasts assessed as electron transport flow from H2O to SiMo at 200 uM; design: scale not given: the % may be the effect or the level left; summary of the method: as §6
Spinacia oleracea [28] = experiment: Inhibition of basal electron transport flow in Spinacia oleracea (spinach) leaves intact chloroplasts at 88 uM; assay type: functional
Spinacia oleracea [29] = experiment: Inhibition of uncoupled electron transport flow in Spinacia oleracea (spinach) leaves intact chloroplasts; assay type: functional; details: read-out: I50
[30] = biological target: Photosystem II protein D1 (Spinacia oleracea) (UniProt P69560); experiment: Inhibition of photosystem II in Spinacia oleracea (spinach) leaves intact chloroplasts assessed as electron transport flow from DPC to DCPIP at 200 uM; design: scale not given: the % may be the effect or the level left; summary of the method: as §5
[31] = biological target: Photosystem II protein D1 (Spinacia oleracea) (UniProt P69560); experiment: Inhibition of photosystem II in Spinacia oleracea (spinach) leaves intact chloroplasts assessed as electron transport flow from H2O to SiMo at 100 uM; design: scale not given: the % may be the effect or the level left; summary of the method: as §6

Row | SMILES | Activity (Spinacia oleracea [1]) [%] | Activity (Spinacia oleracea [2]) [%] | Activity (Spinacia oleracea [3]) [%] | Activity [4] [%] | Activity [5] [%] | Activity [6] [%] | Activity [7] [%] | Activity [8] [%] | Activity [9] [%] | Activity [11] [%] | Activity [12] [%] | Activity [13] [%] | IC50 (Spinacia oleracea [14]) [µM] | Inhibition % (Spinacia oleracea [10]) [%] | other results
1 | CN(C)C(=O)Nc1ccc(Cl)c(Cl)c1 |  |  |  |  |  |  |  |  |  |  |  |  |  |  | Activity (Spinacia oleracea [15]): Active
2 | Cl.N |  |  |  |  |  |  |  |  |  |  |  |  |  |  | Activity (Spinacia oleracea [16]): 124%; Activity (Spinacia oleracea [17]): 240%; Activity (Spinacia oleracea [18]): 206%
3 | O=c1cc(-c2ccc(O)c(-c3c(O)cc4oc(-c5ccc(O)cc5)cc(=O)c4c3O)c2)oc2cc(O)cc(O)c12 [ROBUSTAFLAVONE] | 76 | 76 | 76 | 100 | 100 | 100 | 100 | 100 | 100 | 43 | 29 | 57 | 44 |  | inhibition [23]: Active; Activity [24]: 9%; Activity [25]: 89%; Activity [26]: 50%; Activity [27]: 50%; inhibition (Spinacia oleracea [28]): 22%; IC50 (Spinacia oleracea [29]): 88 µM; Activity [30]: 35%; Activity [31]: 100%

Second part, led by results:

Row | Activity (Spinacia oleracea [1]) [%] | Activity (Spinacia oleracea [2]) [%] | Activity (Spinacia oleracea [3]) [%] | Activity [4] [%] | Activity [5] [%] | Activity [6] [%] | Activity [7] [%] | Activity [8] [%] | Activity [9] [%] | Activity [11] [%] | Activity [12] [%] | Activity [13] [%] | IC50 (Spinacia oleracea [14]) [µM] | SMILES | Inhibition % (Spinacia oleracea [10]) [%] | other results
4 | 20 | 44 | 63 | 100 | 100 | 100 | 100 | 100 | 100 | 100 | 100 | 100 | 79 | COc1cc(O)cc2c1C(=O)CC(c1ccc(O)c(-c3c(O)cc4oc(-c5ccc(O)cc5)cc(=O)c4c3O)c1)O2 (stereo not drawn) | 25 | 
5 | 34 | 47 | 53 | 72 | 74 | 98 | 71 | 71 | 74 | 100 | 100 | 100 | 39 | O=C1CC(c2ccc(O)c(-c3c(O)cc4oc(-c5ccc(O)cc5)cc(=O)c4c3O)c2)Oc2cc(O)cc(O)c21 (stereo not drawn) [2,3-DIHYDROROBUSTAFLAVONE] | 32 | inhibition [19]: inactive; Activity [20]: 100%; Activity [21]: 96%; Activity [22]: 100%
